In ChEMBL document CHEMBL1140730, “Validation of diacyl glycerolacyltransferase I as a novel target for the treatment of obesity and dyslipidemia using a potent and selective small molecule inhibitor” (J Med Chem, 2008):
Active and inactive are the calls of the source. The rule behind the calls is not given here.

Columns and labels:
[1] = molecular target: T1, Diacylglycerol O-acyltransferase 1 (Mus musculus, UniProt Q9Z2A7); experiment: Inhibition of mouse recombinant DGAT1 expressed in Sf9 cells
T1 sequence (Q9Z2A7 whole entry): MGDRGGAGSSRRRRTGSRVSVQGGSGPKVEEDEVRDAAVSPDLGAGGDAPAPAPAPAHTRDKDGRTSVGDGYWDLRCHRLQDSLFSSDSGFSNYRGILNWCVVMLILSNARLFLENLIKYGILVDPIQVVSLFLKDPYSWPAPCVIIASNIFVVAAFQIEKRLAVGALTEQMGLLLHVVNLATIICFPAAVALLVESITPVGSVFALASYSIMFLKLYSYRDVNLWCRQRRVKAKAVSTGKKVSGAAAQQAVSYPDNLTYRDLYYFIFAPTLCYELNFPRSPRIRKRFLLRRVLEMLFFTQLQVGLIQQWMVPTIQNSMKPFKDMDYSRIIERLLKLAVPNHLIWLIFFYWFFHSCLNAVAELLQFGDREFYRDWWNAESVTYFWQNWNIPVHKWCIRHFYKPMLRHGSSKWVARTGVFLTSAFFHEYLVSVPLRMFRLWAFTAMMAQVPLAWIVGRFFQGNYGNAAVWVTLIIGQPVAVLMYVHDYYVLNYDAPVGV

[2] = molecular target: T2, Diacylglycerol O-acyltransferase 1 (Homo sapiens, UniProt O75907); experiment: Inhibition of human recombinant DGAT1 expressed in Sf9 cells
T2 sequence (O75907 whole entry): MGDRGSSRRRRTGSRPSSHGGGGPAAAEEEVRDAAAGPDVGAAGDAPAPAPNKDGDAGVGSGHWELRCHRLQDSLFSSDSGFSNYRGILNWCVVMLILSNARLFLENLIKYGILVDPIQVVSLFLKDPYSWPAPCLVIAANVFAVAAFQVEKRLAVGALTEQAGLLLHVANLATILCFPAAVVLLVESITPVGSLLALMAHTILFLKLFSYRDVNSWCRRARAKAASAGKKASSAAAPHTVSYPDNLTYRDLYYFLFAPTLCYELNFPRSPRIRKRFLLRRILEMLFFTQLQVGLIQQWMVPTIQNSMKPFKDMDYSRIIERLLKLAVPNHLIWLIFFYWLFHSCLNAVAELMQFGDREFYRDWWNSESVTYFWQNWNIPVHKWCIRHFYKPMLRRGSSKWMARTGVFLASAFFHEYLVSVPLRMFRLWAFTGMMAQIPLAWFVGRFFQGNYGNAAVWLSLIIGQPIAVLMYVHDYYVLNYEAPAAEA

[3] = molecular target: T3, Diacylglycerol O-acyltransferase 2 (Mus musculus) (UniProt Q9DCV3); experiment: Inhibition of mouse DGAT2
T3 sequence (whole entry): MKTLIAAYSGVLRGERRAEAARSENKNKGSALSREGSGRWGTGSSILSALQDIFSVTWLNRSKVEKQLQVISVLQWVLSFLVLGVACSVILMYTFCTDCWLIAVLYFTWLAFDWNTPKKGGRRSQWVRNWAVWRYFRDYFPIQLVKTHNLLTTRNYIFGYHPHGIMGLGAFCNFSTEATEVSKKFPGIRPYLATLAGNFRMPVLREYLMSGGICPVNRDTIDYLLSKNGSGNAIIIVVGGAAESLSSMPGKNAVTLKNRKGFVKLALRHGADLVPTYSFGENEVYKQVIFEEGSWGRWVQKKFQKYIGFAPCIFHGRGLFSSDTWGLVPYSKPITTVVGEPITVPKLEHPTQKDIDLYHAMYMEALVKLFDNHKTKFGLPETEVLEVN

[4] = molecular target: T4, Sterol O-acyltransferase 1 (Homo sapiens) (UniProt P35610); experiment: Inhibition of human ACAT1
T4 sequence (whole entry): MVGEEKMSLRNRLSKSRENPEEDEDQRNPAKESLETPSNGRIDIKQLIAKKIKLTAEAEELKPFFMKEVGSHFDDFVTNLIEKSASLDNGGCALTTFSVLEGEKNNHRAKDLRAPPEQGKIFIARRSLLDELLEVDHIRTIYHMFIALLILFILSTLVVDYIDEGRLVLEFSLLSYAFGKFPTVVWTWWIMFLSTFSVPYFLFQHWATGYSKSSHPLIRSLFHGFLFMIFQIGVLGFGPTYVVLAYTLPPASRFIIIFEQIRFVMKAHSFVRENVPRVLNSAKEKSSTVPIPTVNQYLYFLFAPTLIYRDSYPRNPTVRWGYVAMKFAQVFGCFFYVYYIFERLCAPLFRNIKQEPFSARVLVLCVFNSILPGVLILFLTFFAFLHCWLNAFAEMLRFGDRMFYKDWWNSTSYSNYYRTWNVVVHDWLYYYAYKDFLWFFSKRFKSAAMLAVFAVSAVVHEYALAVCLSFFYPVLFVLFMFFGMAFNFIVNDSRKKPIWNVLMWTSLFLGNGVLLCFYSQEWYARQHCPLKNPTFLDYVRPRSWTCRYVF

[5] = molecular target: T5, Sterol O-acyltransferase 2 (Homo sapiens) (UniProt O75908); experiment: Inhibition of human ACAT2
T5 sequence (whole entry): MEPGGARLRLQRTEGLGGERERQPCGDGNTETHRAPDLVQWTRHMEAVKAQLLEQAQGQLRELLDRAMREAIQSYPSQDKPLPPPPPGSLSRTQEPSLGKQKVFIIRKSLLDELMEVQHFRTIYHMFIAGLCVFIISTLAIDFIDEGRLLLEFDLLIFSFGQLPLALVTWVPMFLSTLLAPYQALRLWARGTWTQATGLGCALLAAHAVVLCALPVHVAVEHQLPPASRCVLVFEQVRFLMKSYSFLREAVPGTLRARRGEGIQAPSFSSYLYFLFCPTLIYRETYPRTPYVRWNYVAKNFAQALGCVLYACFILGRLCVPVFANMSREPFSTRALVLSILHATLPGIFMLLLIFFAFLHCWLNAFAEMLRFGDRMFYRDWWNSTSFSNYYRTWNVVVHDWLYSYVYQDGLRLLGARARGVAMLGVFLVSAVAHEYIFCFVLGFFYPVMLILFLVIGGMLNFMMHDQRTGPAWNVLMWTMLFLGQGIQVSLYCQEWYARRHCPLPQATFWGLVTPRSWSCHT

[6] = Plasma clearance in rat at 5 mg/kg, iv; type: ADME, organism-based; parameters: dose 5 mg/kg, route intravenous
Outline: (§1)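 Single-dose pharmacokinetics given iv or orally to mouse (10 mg/kg), rat (5 mg/kg) and dog (2.5 mg/kg). Half-life, Cmax, AUC, plasma clearance, volume of distribution and oral bioavailability were derived from plasma levels. Values are means, n = 3 unless stated otherwise.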

[7] = AUC in rat at 5 mg/kg, iv; type: ADME, organism-based; parameters: dose 5 mg/kg, route intravenous; conditions: plasma; outline: as §1
[8] = Volume of distribution at terminal phase in rat at 5 mg/kg, iv; type: ADME, organism-based; parameters: dose 5 mg/kg, route intravenous; conditions: in vivo, read-out: Vbeta; outline: as §1
[9] = Half life in DIO mouse at 10 mg/kg, po; type: ADME, organism-based; parameters: dose 10 mg/kg, route oral; conditions: in vivo; outline: as §1
[10] = Cmax in DIO mouse at 10 mg/kg, po; type: ADME, organism-based; parameters: dose 10 mg/kg, route oral; conditions: in vivo; outline: as §1
[11] = AUC in DIO mouse at 10 mg/kg, po; type: ADME, organism-based; parameters: dose 10 mg/kg, route oral; conditions: plasma; outline: as §1
[12] = Half life in rat at 5 mg/kg, iv; type: ADME, organism-based; parameters: dose 5 mg/kg, route intravenous; conditions: in vivo; outline: as §1
[13] = Half life in rat at 5 mg/kg, po; type: ADME, organism-based; parameters: dose 5 mg/kg, route oral; conditions: in vivo; outline: as §1
[14] = Cmax in rat at 5 mg/kg, po; type: ADME, organism-based; parameters: dose 5 mg/kg, route oral; conditions: in vivo; outline: as §1
[15] = AUC in rat at 5 mg/kg, po; type: ADME, organism-based; parameters: dose 5 mg/kg, route oral; conditions: plasma; outline: as §1
[16] = Oral bioavailability in rat at 5 mg/kg; type: ADME, organism-based; conditions: in vivo; outline: as §1
[17] = Half life in dog at 2.5 mg/kg, iv; type: ADME, organism-based, Canis lupus familiaris; parameters: dose 2.5 mg/kg, route intravenous; conditions: in vivo; outline: as §1
[18] = Volume of distribution at terminal phase in dog at 2.5 mg/kg, iv; type: ADME, organism-based, Canis lupus familiaris; parameters: dose 2.5 mg/kg, route intravenous; conditions: in vivo, read-out: Vbeta; outline: as §1
[19] = AUC in dog at 2.5 mg/kg, iv; type: ADME, organism-based, Canis lupus familiaris; parameters: dose 2.5 mg/kg, route intravenous; conditions: plasma; outline: as §1
[20] = Plasma clearance in dog at 2.5 mg/kg, iv; type: ADME, organism-based, Canis lupus familiaris; parameters: dose 2.5 mg/kg, route intravenous; outline: as §1
[21] = Half life in dog at 2.5 mg/kg, po; type: ADME, organism-based, Canis lupus familiaris; parameters: dose 2.5 mg/kg, route oral; conditions: in vivo; outline: as §1
[22] = Cmax in dog at 2.5 mg/kg, po; type: ADME, organism-based, Canis lupus familiaris; parameters: dose 2.5 mg/kg, route oral; conditions: in vivo; outline: as §1
[23] = AUC in dog at 2.5 mg/kg, po; type: ADME, organism-based, Canis lupus familiaris; parameters: dose 2.5 mg/kg, route oral; conditions: plasma; outline: as §1
[24] = Oral bioavailability in dog at 2.5 mg/kg; type: ADME, organism-based, Canis lupus familiaris; conditions: in vivo; outline: as §1
Mus musculus [25] = experiment: Decrease in body weight in DIO C57BL/6J mouse at 3 mg/kg, po bid after 7 days; type: functional, organism-based; parameters: dose 3 mg/kg
Outline: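 DIO mice kept on high-fat diet ad libitum were dosed orally for four weeks, either 3 mg/kg bid in 1% Tween-80/water or a reference at 10 mg/kg qd, alongside a vehicle group. Body weight was measured on days 1, 5, 7, 14 and 27 and expressed as change in grams from day zero. Mean ± SEM, n = 9, compared with vehicle.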

Mus musculus [26] = experiment: Decrease in liver triglyceride level in DIO C57BL/6J mouse at 3 mg/kg, po after 28 days; type: functional
Outline: (§2)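 DIO mice on high-fat diet were dosed orally for four weeks at 3 mg/kg bid in 1% Tween-80/water, or a reference at 10 mg/kg qd. Liver triglycerides were determined on day 28 only. Mean ± SEM, n = 9, compared with vehicle.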

Mus musculus [27] = experiment: Increase in liver triglyceride level in DIO C57BL/6J mouse at 3 mg/kg, po after 28 days; type: ADME, organism-based; parameters: dose 3 mg/kg, route oral; conditions: in vivo, 672 h; outline: as §2
[28] = Cmax in C57BL/6J mouse at 3 mg/kg, po after 1 hr; type: ADME, organism-based; parameters: dose 3 mg/kg, route oral; conditions: in vivo
Outline: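 On day 28 of oral dosing at 3 mg/kg bid in DIO mice, plasma drug concentration was measured at 1 h (n = 3) and 17 h (n = 9) after the final dose. Mean ± SEM.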

Mus musculus [29] = experiment: Reduction of chylomicron-derived serum triglyceride level in acute lipid challenged DIO C57BL/6J mouse at 0.3 mg/kg, po; type: functional; parameters: scale not given: the % may be the effect or the level left
Outline: (§3)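 DIO mice were dosed orally at 0.3, 3 or 30 mg/kg: bid on days 1–2, fasted overnight, then dosed once on day 3. One hour after the final dose a corn oil bolus was given by gavage, and plasma triglycerides were measured 1 h later. Percent inhibition for the 0.3 and 3 mg/kg doses is relative to the 30 mg/kg dose. Mean ± SEM, n = 9.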

Mus musculus [30] = experiment: Reduction of chylomicron-derived serum triglyceride level in acute lipid challenged DIO C57BL/6J mouse at 3 mg/kg, po; type: functional; parameters: scale not given: the % may be the effect or the level left; outline: as §3
Mus musculus [31] = experiment: Reduction of chylomicron-derived serum triglyceride level in acute lipid challenged DIO C57BL/6J mouse at 30 mg/kg, po; type: functional; parameters: scale not given: the % may be the effect or the level left; outline: as §3
Mus musculus [32] = experiment: Decrease in body weight in DIO C57BL/6J mouse at 3 mg/kg, po bid after 14 days

O=C(Nc1ccc(-c2ccc(C(=O)[C@@H]3CCC[C@H]3C(=O)O)cc2)cc1)Nc1cc(C(F)(F)F)ccc1F
IC50 [1]: 0.021 µM

O=C(Nc1ccc(-c2ccc(C(=O)[C@@H]3CCC[C@H]3C(=O)O)cc2)cc1)Nc1cccc(Cl)c1
IC50 [1]: 0.019 µM

O=C(Nc1ccccc1)Nc1ccc(-c2ccc(C(=O)[C@@H]3CCC[C@H]3C(=O)O)cc2)cc1
IC50 [2]: 0.007 µM | IC50 [1]: 0.024 µM | Activity [3]: inactive | Activity [4]: inactive | Activity [5]: inactive | clearance [6]: 0.667 mL/min/kg | AUC [7]: 145000 ng·h/mL | Vd [8]: 0.21 L/kg | half-life [9]: 6.5 h | Cmax [10]: 3510 ng/mL | AUC [11]: 15200 ng·h/mL | half-life [12]: 3.9 h | half-life [13]: 2.7 h | Cmax [14]: 8530 ng/mL | AUC [15]: 80200 ng·h/mL | bioavailability [16]: 55.2% | half-life [17]: 3.3 h | Vd [18]: 1.21 L/kg | AUC [19]: 11100 ng·h/mL | clearance [20]: 3.83 mL/min/kg | half-life [21]: 3.6 h | Cmax [22]: 2470 ng/mL | AUC [23]: 5500 ng·h/mL | bioavailability [24]: 49.2% | Activity (Mus musculus [25]): Active | Activity (Mus musculus [26]): 53.5 mg/dL | Activity (Mus musculus [27]): 88 mg/dL | Cmax [28]: 910 ng/mL | Activity (Mus musculus [29]): 73% | Activity (Mus musculus [30]): 93% | Activity (Mus musculus [31]): 100% | Activity (Mus musculus [32]): Active

O=C(Nc1ccccc1)Nc1ccc(-c2ccc(C(=O)[C@@H]3CCC[C@@H]3C(=O)O)cc2)cc1
IC50 [2]: 0.098 µM

O=C(Nc1ccc(-c2ccc(C(=O)[C@@H]3CCC[C@H]3C(=O)O)cc2)cc1)Nc1ccccc1C(F)(F)F
IC50 [1]: 0.016 µM

O=C(Nc1ccccc1)Nc1ccc(-c2ccc(C(=O)[C@H]3CCC[C@@H]3C(=O)O)cc2)cc1
IC50 [2]: 0.096 µM
